This experiment addresses T1, Prostaglandin D2 receptor 2 (Homo sapiens, UniProt Q9Y5Y4).
T1 sequence (Q9Y5Y4 whole entry): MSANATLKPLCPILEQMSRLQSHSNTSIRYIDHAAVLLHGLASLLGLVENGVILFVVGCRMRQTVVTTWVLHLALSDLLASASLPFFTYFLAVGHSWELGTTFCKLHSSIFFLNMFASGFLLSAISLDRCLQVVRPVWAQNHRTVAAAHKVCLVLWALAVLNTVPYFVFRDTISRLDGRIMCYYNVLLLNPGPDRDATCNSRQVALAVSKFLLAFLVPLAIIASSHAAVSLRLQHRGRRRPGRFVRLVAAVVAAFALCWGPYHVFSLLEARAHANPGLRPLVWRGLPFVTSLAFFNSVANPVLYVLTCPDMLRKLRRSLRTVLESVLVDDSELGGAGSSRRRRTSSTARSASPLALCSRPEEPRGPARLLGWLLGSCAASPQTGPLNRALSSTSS
Nature of the experiment: Displacement of [3H]PGD2 from human CRTh2 receptor. The procedure, abridged: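 Human CRTh2 binding assay run in assay buffer. IC50 reported as the mean of at least three experiments.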

The values below come from ChEMBL document CHEMBL2390869, “Evolution of novel tricyclic CRTh2 receptor antagonists from a (E)-2-cyano-3-(1H-indol-3-yl)acrylamide scaffold” (Bioorg Med Chem Lett, 2013).

pIC50: −log10 of the molar value.

`CN(C(=O)/C(C#N)=C/c1cn(CC(=O)O)c2ccc(Cl)cc12)c1ccccc1` had a pIC50 of 8.15.

Take `CN(C(=O)/C(C#N)=C/c1cn(CC(=O)O)c2cc(F)ccc12)c1ccccc1`: the negative-log IC50 (pIC50) is 7.35.

Compound `N#C/C(=C\c1cn(CCCC(=O)O)c2ccccc12)C(=O)Nc1ccccc1` showed a pIC50 of 5.59.

The compound `N#C/C(=C\c1cn(CC(=O)O)c2ccccc12)C(=O)N(c1ccccc1)C1CCCCC1` gave a pIC50 of 7.52.

In turn, `N#C/C(=C\c1cn(CC(=O)O)c2ccccc12)C(=O)N1CCc2ccccc21` showed a pIC50 of 7.22.

Compound `O=C(O)Cn1c2c(c3ccccc31)CC(C(=O)Nc1ccccc1)CC2` (racemic) gave a pIC50 of 6.84.

`CCCCCC(=O)N1CCc2c(c3ccccc3n2CC(=O)O)C1` gave a pIC50 of 6.68.

Take `CN(C(=O)/C(C#N)=C/c1cn(CC(=O)O)c2ccc(F)cc12)c1ccccc1`: the pIC50 was 8.00.

Consider `Cc1ccc2c(c1)c(/C=C(\C#N)C(=O)N(C)c1ccccc1)cn2CC(=O)O`, for which the pIC50 was 8.15.

Regarding `O=C(O)Cn1c2c(c3ccccc31)CN(C(=O)Cc1ccccc1)CC2`, the negative-log IC50 (pIC50) was 6.70.

`CN(C(=O)/C(C#N)=C/c1cn(CC(=O)O)c2cccc(F)c12)c1ccccc1` showed a pIC50 of 8.00.

Take `CN(C(=O)/C(C#N)=C/c1cn(CC(=O)O)c2c(Cl)cccc12)c1ccccc1`: the pIC50 was 7.30.

In the case of `CC(=O)N1CCc2c(c3ccccc3n2CC(=O)O)C1`, the pIC50 was 5.80.

On to `CN(C(=O)/C(C#N)=C/c1cn(CC(=O)O)c2c(F)cccc12)c1ccccc1`, for which the negative-log IC50 (pIC50) is 7.00.

As to `Cc1cccc2c1c(/C=C(\C#N)C(=O)N(C)c1ccccc1)cn2CC(=O)O`, the pIC50 is 8.00.

`N#C/C(=C\c1cn(CC(=O)O)c2ccccc12)C(=O)N(Cc1ccccc1)c1ccccc1` gave a pIC50 of 7.52.

A word on the pIC50: it is the negative decadic logarithm of the IC50, by convention in mol/L. A higher pIC50 goes with a small IC50.
